Test results: paper PMC4055946 (Nuclear medicine and biology, 2014)

Assays:
[1] = Rat whole body biodistribution of radioactivity after intravenous injection; type: in vivo; details: female CD rats, i.v., N = 3; for Tissue biodistribution, Bone, avg: femur in its entirety
Procedure, shortened: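 Female CD rats (N = 6) under light isoflurane got carbon-11 labeled test compound (1.85-4.44 MBq in 5% ethanol/saline) by tail vein. At 5 and 40 min, groups of 3 were anesthetized and killed by decapitation, and tissues were removed. Samples were weighed and counted for carbon-11, and uptake was expressed as % injected dose/g.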

[2] = target: T1, cathepsin K (Rattus norvegicus, UniProt O35186); experiment: MicroPET imaging of bone uptake and blocking in rat; details: for radioactivity in actively growing bone regions relative to non-target regions such as muscle: normal rat, microPET, 0-60 min, i.v.
T1 sequence (O35186 115-329): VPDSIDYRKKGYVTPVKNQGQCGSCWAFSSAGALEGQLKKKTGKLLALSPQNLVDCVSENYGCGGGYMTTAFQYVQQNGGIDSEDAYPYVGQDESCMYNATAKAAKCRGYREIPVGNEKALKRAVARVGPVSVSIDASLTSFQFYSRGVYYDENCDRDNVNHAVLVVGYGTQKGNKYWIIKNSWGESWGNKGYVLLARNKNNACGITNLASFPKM

With `[11CH3]Oc1ccc(CCNC(=O)c2cnc(C#N)nc2NC2CCCCC2)cc1` [[^11C]1, 2-cyano-4-(cyclohexylamino)-N-(4-[^11C]methoxyphenethyl)-pyrimidine-5-carboxamide] the “Tissue biodistribution, Adrenal, avg” value ([1]; 5 min) was 3.57 % injected dose/g, the “Tissue biodistribution, Blood, avg” value ([1]; 5 min) was 0.24 % injected dose/g and the “Tissue biodistribution, Brain, avg” value ([1]; 5 min) was 0.43 % injected dose/g. The “Tissue biodistribution, Heart, avg” value ([1]; 5 min) was 1.23 % injected dose/g, the “Tissue biodistribution, Kidney, avg” value ([1]; 5 min) was 2.03 % injected dose/g and the “Tissue biodistribution, Liver, avg” value ([1]; 5 min) was 3.02 % injected dose/g. For the same compound, the “Tissue biodistribution, Lung, avg” value ([1]; 5 min) was 0.68 % injected dose/g, the “Tissue biodistribution, Muscle, avg” value ([1]; 5 min) was 0.11 % injected dose/g and the “Tissue biodistribution, Pancreas, avg” value ([1]; 5 min) was 1.68 % injected dose/g. The “Tissue biodistribution, Spleen, avg” value ([1]; 5 min) was 1.03 % injected dose/g, the “Tissue biodistribution, Bone, avg” value ([1]; 5 min) was 0.26 % injected dose/g and the “Tissue biodistribution, Adrenal, avg” value ([1]; 40 min) was 0.51 % injected dose/g. For the same compound, the “Tissue biodistribution, Blood, avg” value ([1]; 40 min) was 0.11 % injected dose/g, the “Tissue biodistribution, Brain, avg” value ([1]; 40 min) was 0.11 % injected dose/g and the “Tissue biodistribution, Heart, avg” value ([1]; 40 min) was 0.19 % injected dose/g. The “Tissue biodistribution, Kidney, avg” value ([1]; 40 min) was 0.41 % injected dose/g, the “Tissue biodistribution, Liver, avg” value ([1]; 40 min) was 0.68 % injected dose/g and the “Tissue biodistribution, Lung, avg” value ([1]; 40 min) was 0.16 % injected dose/g. The “Tissue biodistribution, Muscle, avg” value ([1]; 40 min) was 0.11 % injected dose/g, the “Tissue biodistribution, Pancreas, avg” value ([1]; 40 min) was 0.56 % injected dose/g and the “Tissue biodistribution, Spleen, avg” value ([1]; 40 min) was 0.22 % injected dose/g. The “Tissue biodistribution, Bone, avg” value ([1]; 40 min) was 0.14 % injected dose/g and the “radioactivity in actively growing bone regions relative to non-target regions such as muscle” value [2] was 2 to 3 times.
In the case of `CC(C)(C)CNc1nc(C#N)ncc1C(=O)NCCc1ccc(O[11CH3])cc1` [[^11C]2, 2-cyano-N-(4-[^11C]methoxyphenethyl)-4-(neopentylamino)pyrimidine-5-carboxamide], the “radioactivity in actively growing bone regions relative to non-target regions such as muscle” value [2] is reported as 2 to 3 times and the “bone uptake of radioactivity after blocking dose of unlabeled ligand” value ([2]; rat microPET, 2 mg/kg unlabeled 2 ten minutes prior to the radioligand) is reported as “reduction of bone uptake of radioactivity to essentially levels equivalent to background in non-target tissues”.
